Compounds with a hit are over-represented: about 2.9% of the library has one in this group of screens.
CRFBP-R2 agonist: agonists of human CRF-binding protein/CRF-R2 receptor complex; HEK293 CRF-R2/CRF-BP, calcium dye fluorescence (FLIPR); percent of saturating CRF peptide response; activation, % at 13.2 µM; 350,000 tested, 0.46% active; AID 588473;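 active = activation of at least 50%, plus an integration ratio under a set limit after plate pattern correction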;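 note: plate controls were neutral control wells without compound for no effect and CRF at EC100 for full effect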
CRFBP-R2 block: antagonists of CRF-binding protein/CRF-R2 receptor complex; inhibition, % at 11.8 µM; HEK293 CRF-R2/CRF-BP, CRF-induced calcium fluorescence; 350,000 tested, 0.59% active;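 active = inhibition of the ligand-induced calcium signal above about 50% at the single tested concentration, limit read from the data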
Tn6 DDE FP: disrupts Tn6 cyclic peptide binding to fibrin D-Dimer-E complex | P02675 | Fibrin DD(E) TRITC-Tn6 fluorescence polarization displacement | inhibition, % at 8.3 µM | 370,000 tested, 0.21% active;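 active = inhibition above a per-campaign cutoff: mean of compounds within control limits plus 3 SD, cut at about 15% in these data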;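 note: 0% = median of all compound wells on the plate and 100% = blocking peptide control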
DDE Tn7 FP inh: disrupts Tn7 cyclic peptide binding to fibrin D-Dimer-E complex; P02675; 370,000 tested, 0.13% active; FP displacement of FITC-Tn7 peptide from fibrin DD(E); 0% = median of compound wells per plate; inhibition, % at 8.3 µM;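 active = inhibition above the mean of compounds falling within the control limits plus 3 SD of them, cut at about 14% in these data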;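 note: 0% = plate median of compound wells and 100% = 10 µM Aha-Tn7 peptide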
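Assay system: Human clot-derived fibrin DD(E) complex | Buffer or medium: Tris/NaCl/CaCl2 buffer, pH 7.8 | Repeats: One replicate per compound | Benchmarks: Aha-Tn7 high control | Measure: % inhibition scaled between sample-field median and high-control FP | Schedule: 10 min plus 3 h, room temperature | Signal: Fluorescence polarization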
CendR NRP1 mod: alters CendR peptide binding to human NRP-1; FAM-RPARPAR peptide binding to NRP-1, fluorescence polarization; O14786; 360,000 tested, 0.85% active; inhibition, % at 25 µM;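 active = inhibition or corrected inhibition above about 18%, plus a signal ratio from 0.5 to 1.5, limit read from the data, passing the limit was not always enough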
Target sequence (O14786 whole entry, looked up): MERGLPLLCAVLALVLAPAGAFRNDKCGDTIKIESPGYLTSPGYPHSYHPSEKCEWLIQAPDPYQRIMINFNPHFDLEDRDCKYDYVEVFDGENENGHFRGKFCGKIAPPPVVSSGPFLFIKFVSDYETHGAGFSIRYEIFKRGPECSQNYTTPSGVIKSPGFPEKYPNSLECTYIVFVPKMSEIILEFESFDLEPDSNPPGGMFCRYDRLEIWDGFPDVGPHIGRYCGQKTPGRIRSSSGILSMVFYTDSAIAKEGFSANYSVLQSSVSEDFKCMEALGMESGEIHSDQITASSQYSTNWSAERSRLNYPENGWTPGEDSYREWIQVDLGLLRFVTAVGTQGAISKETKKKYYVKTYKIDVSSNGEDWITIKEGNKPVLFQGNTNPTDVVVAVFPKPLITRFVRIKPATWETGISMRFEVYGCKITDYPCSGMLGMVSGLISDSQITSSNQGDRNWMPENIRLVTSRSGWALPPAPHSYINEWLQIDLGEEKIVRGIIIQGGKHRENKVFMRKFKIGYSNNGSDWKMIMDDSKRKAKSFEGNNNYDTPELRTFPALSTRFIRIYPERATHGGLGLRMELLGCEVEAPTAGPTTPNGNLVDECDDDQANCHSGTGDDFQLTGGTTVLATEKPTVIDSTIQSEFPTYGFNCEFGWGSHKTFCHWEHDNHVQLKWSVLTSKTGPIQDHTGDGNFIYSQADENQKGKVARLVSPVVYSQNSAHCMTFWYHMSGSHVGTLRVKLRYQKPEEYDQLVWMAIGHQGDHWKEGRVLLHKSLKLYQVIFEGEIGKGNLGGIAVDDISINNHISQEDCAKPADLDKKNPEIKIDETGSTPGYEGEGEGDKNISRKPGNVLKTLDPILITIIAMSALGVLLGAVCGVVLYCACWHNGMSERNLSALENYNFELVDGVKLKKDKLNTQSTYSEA
KLK7 zymogen act: proKLK7 (human) activation, primary screen. AID 652039. activation, % at 7 µM. 370,000 tested, 0.9% active. purified proKLK7, EDANS-DABCYL substrate fluorescence; 100% is mature enzyme control, 0% vehicle. P49862;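 active = activation above the mean of all tested compounds plus 3 SD, computed per campaign excluding outliers beyond control limits, cut at about 13% in these data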
proKLK7 act conf: proKLK7 activation, confirmation; shares compounds with KLK7 zymogen act; purified proKLK7, EDANS-DABCYL substrate fluorescence; scaled: vehicle 0, mature enzyme 100; activation, % at 7 µM; 3,200 tested, 68% active; AID 686949;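 active = activation, as change over the incubation, above the mean of all tested compounds plus 3 SD, cut at about 13% in these data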
EDANS-DABCYL int: counter-screen for kallikrein-7 activators: EDANS-DABCYL optical interference. shares compounds with KLK7 zymogen act. 3,200 tested, 80% active. EDANS-DABCYL substrate fluorescence interference, no enzyme, 4 h; solvent 0%, active enzyme control 100%. activation, % at 7 µM;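 active = activation above the all-compound mean plus 3 SD, ignoring values outside control-based bounds, cut at about 4.8% in these data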;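 note: value is the 4 h activation minus the activation read at time zero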
K7 EDANS ctr: EDANS fluorescence interference in dose response, no enzyme | EC50, µM | EDANS-DABCYL peptide fluorescence interference | AID 720493 | shares compounds with KLK7 zymogen act | 250 tested, 20% active;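 active = compounds that raise the fluorescence signal in this interference counterscreen, with EC50 at or below 10 µM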;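 note: intact quenched peptide substrate alone read at 355 nm excitation and 520 nm emission; signal is fluorescence gain from T0 to T4 after four hours at room temperature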
Active calls of the source: *; i = inactive; nt = no result shown.

SMILES	CRFBP-R2 agonist	CRFBP-R2 block	Tn6 DDE FP	DDE Tn7 FP inh	CendR NRP1 mod	KLK7 zymogen act	proKLK7 act conf	EDANS-DABCYL int	others
COC(=O)[C@]12C[C@H](CC(=O)NCCCN3CCCC3=O)C(=O)N(Cc3ccco3)C1=C[C@H](COCc1ccccc1)O[C@@H]2C	nt	nt	-2.4	-0.5	nt	-0.5	nt	nt
Cc1cc(C(=O)CN2C(=O)NC3(CCCC3)C2=O)c(C)n1-c1ccc2c(c1)OCO2	0.8	35.5	0.4	1.4	7.9	-1.6	nt	nt
CCOC(=O)N1CCC(N2CCCC(C(=O)c3cc(C)c(OC)c(C)c3)C2)CC1 (stereo not drawn)	-1.0	5.6	-2.6	4.0	-1.9	-0.2	nt	nt
CN1CCN(C(=O)c2ccc(-c3cnc4cccnn34)cc2)CC1	nt	nt	2.2	-7.1	7.6	67.5*	69.4*	70.3*
Nc1nc2ncccc2cc1C(=O)NCCc1cccs1	nt	nt	-0.2	0.4	-21.3	23.6*	21.6*	27.6*
O=C(NCc1ccco1)c1nc2nc(-c3cccs3)cc(C(F)(F)F)n2n1	-0.8	-1.5	-2.4	1.1	-19.9	56.3*	61.0*	68.4*
COC(=O)COc1cc(C)cc2oc(=O)c(CC(=O)OC)c(C)c12	1.5	-22.0	-3.4	-0.1	4.0	73.5*	96.6*	99.4*
S=C(Nc1ccccc1Cl)OCCN1CCCC12CCC(c1ccccc1)CC2 (stereo not drawn)	nt	nt	8.1	4.8	nt	nt	nt	nt
N#Cc1c2c(c(Nc3ccc(F)cc3)n3c1nc1ccccc13)CCCC2	2.6	-20.5	-2.5	-1.9	-12.0	1.1	nt	nt
COc1ccc(-c2cn3cccnc3n2)cc1NC(=O)C(C)C	nt	nt	-3.8	7.7	11.6	8.3	nt	nt
COC(=O)C1=CN(C(C)C)C=C(C(=O)OC)C1c1cccc(OC)c1	-1.6	28.4	-0.5	3.8	-10.6	38.6*	3.5	-4.5
CCCC(=O)N1CCC1(C)C(=O)Nc1ccc2scnc2c1 (stereo not drawn)	nt	nt	nt	nt	-2.0	nt	nt	nt
CCOC(=O)C1=C2c3cc(OC)c(OC)cc3CC(C)(C)N2C(=O)C1=O	-2.8	23.7	7.0	-6.7	2.0	24.3*	5.3	5.9*
COc1cc(C2Nc3ccc4ccccc4c3C3=C2C(=O)CC(C)(C)C3)ccc1OC(C)C(=O)O (stereo not drawn)	-0.1	-2.3	-8.5	0.3	-7.8	24.1*	0.0	12.7*
O=C(Nc1cccc2c1C(=O)NC2=O)c1ccc(S(=O)(=O)N2CCCC2)cc1	6.6	10.5	-1.0	0.4	11.1	21.6*	257.9*	264.0*
CCCC(=O)N1CCC[C@]2(CC[C@@H](CCC(C)=O)O2)C1	nt	nt	3.0	1.0	nt	0.3	nt	nt
O=C(O)c1ccc(N2C(=O)C3ON(c4ccccc4)C(c4ccccc4F)C3C2=O)cc1 (stereo not drawn)	-1.2	1.2	2.5	-2.0	-7.9	-0.1	nt	nt
O=C1Nc2ccc(S(=O)(=O)N(CCO)CCO)c3cccc1c23	-0.9	6.1	0.7	-3.2	-15.6	44.6*	42.1*	50.4*
O=S(=O)(c1ccc(CN2CCOCCOCCN(Cc3ccc(S(=O)(=O)C(F)(F)F)cc3)CCOCC2)cc1)C(F)(F)F	nt	nt	-2.9	-10.5	nt	nt	nt	nt
Cc1coc2c1c(C)cc1oc(=O)c(CC(=O)NCC(=O)O)c(C)c12	0.5	-6.7	2.2	-3.3	2.6	15.9*	57.1*	59.4*
C[C@@H]1ON(C)[C@H]2C[C@H]3c4cc(N5CCN(C)CC5)ccc4CCN3C[C@@H]12	nt	nt	0.9	-5.9	nt	0.6	nt	nt
O=C(NCCO)c1ccc(-c2cnc3cccnn23)cc1	nt	nt	4.2	-13.9	-13.1	48.3*	62.8*	78.2*
[O-][n+]1ccccc1/C=C/c1ccccc1	1.1	-5.2	0.7	4.4	10.2	0.5	nt	nt
CCN(CC)CCCNC(=O)C1CCN(C(=O)c2oc3cc4sc(N(C)C)nc4cc3c2C)CC1	0.8	-11.5	-13.8	-4.0	-7.1	13.3*	11.6	9.0*
CCN(c1ccccc1)S(=O)(=O)c1cc(NC(=O)Nc2ccccc2C#N)ccc1Cl	9.0	-6.5	5.7	-1.6	11.5	0.1	nt	nt
SMILES	CRFBP-R2 agonist	CRFBP-R2 block	Tn6 DDE FP	DDE Tn7 FP inh	CendR NRP1 mod	KLK7 zymogen act	proKLK7 act conf	EDANS-DABCYL int	others
COc1cccc(CNC(=O)CN(c2cc(C)cc(C)c2)S(=O)(=O)c2c(C)noc2C)c1	0.0	-12.8	-1.0	2.8	-13.7	0.5	nt	nt
COC(=O)[C@]12C[C@H](CC(=O)NCc3ccc(OC)c(OC)c3)C(=O)N(Cc3cccc4ccccc34)C1=C[C@H](C(C)(C)C)O[C@@H]2C	nt	nt	5.5	-2.4	nt	0.9	nt	nt
CN(C)Cc1c(O)ccc2c3c(c(=O)oc12)CCCCC3	-1.9	-10.7	-3.7	-1.9	-2.0	48.3*	56.9*	78.0*
COc1cc(/C=C/C(=O)O)cc(OC)c1O	-2.3	-10.0	11.8	-2.3	4.8	20.8*	70.0*	79.2*
Cc1cccc(C(=O)N=c2c(C#N)cc3c(=O)n4cccc(C)c4nc3n2Cc2ccco2)c1	7.5	-6.6	0.2	-1.4	-82.4	27.1*	15.8*	0.8	K7 EDANS ctr=i
COc1ccccc1NC(=O)C(C)Sc1nnnn1C (stereo not drawn)	1.1	5.0	-3.2	-0.6	2.6	0.6	nt	nt
CCN(C[C@H]1[C@@H](c2ccc(C3=CCCC3)cc2)[C@H](CO)N1Cc1ccccn1)S(=O)(=O)c1ccccc1[N+](=O)[O-]	nt	nt	0.5	-2.3	nt	-0.3	nt	nt
CC1(C)Cc2c(sc(NC(=O)c3ccc4c(c3)OCCO4)c2C(N)=O)C(C)(C)N1	-1.5	-10.8	-8.9	2.7	-4.9	1.4	nt	nt
CCOc1ccc(-c2cncc3nccn23)cc1	nt	nt	-0.6	-5.0	-7.3	16.6*	33.0*	35.6*
CCc1ccc(C2=CC(c3cc(Br)ccc3F)n3ncnc3N2)cc1 (stereo not drawn)	53.6*	-10.2	-4.1	-2.3	-2.1	13.3*	3.6	4.9*
CNc1cncc(-c2ccc(S(C)(=O)=O)cc2)n1	nt	nt	-9.7	-1.5	-8.3	84.5*	66.3*	65.5*
CCOc1ccc(C(=O)Nc2ccc3nc(N4CCN(CC)CC4)cc(C)c3c2)cc1	-3.7	10.0	-2.1	6.0	-6.0	38.1*	217.1*	191.6*
CC1(C)CC(=O)c2cc(OCC(=O)N3CCCCCC3)ccc2O1	-4.5	6.2	6.5	1.4	11.5	25.6*	68.1*	74.9*
COC(=O)c1c(N)n(-c2ccc(NC(C)=O)cc2)c2nc3ccccc3nc12	0.6	12.2	2.0	5.5	-19.9	24.2*	75.5*	72.7*
